Test results: ChEMBL document CHEMBL1156498, “4-Hydroxynonenal, an endogenous aldehyde, causes pain and neurogenic inflammation through activation of the irritant receptor TRPA1” (Proc Natl Acad Sci U S A, 2007)
Calls of active or inactive are those of the source. No cut-off for these calls is given here.

How the values were obtained:
[1] = tested on: Esophagus; assay: Induction of neurogenic inflammation in capsaicin desensitized rat esophagus assessed as CGRP release per 20 mins at 50 uM; type: functional
Method in brief: (§1)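 Rat lumbar dorsal spinal cord or esophagus slices (~0.4 mm), superfused in Krebs' solution at 37°C after 60 min stabilization. Tissue desensitized beforehand with 10 μM capsaicin for 20 min. Fractions collected at 10-min intervals into ethanoic acid (final 2 N), freeze-dried, and assayed for SP or CGRP immunoreactivity. Results in fmol/g/20 min, at least four experiments.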

[2] = tested on: Spinal cord; assay: Induction of neurogenic inflammation in capsaicin desensitized rat dorsal spinal cord assessed as CGRP peptide release per 20 mins at 10 uM; type: functional; method in brief: as §1
[3] = tested on: Esophagus; assay: Induction of neurogenic inflammation in rat esophagus assessed as CGRP release per 20 mins at 50 uM; type: functional
Method in brief: (§2)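 Rat lumbar dorsal spinal cord or esophagus slices (~0.4 mm), stabilized 60 min in Krebs' solution at 37°C, then superfused. Fractions collected at 10-min intervals into ethanoic acid (final 2 N), freeze-dried, reconstituted, and assayed for SP or CGRP immunoreactivity. Results in fmol/g/20 min, at least four experiments.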

[4] = tested on: Spinal cord; assay: Induction of neurogenic inflammation in rat dorsal spinal cord assessed as substance P release per 20 mins at 10 uM; type: functional; method in brief: as §2
[5] = tested on: Spinal cord; assay: Induction of neurogenic inflammation in rat dorsal spinal cord assessed as substance P release per 20 mins at 10 uM in calcium free medium; type: functional
Method in brief: (§3)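 Rat dorsal spinal cord or esophagus slices superfused in Krebs' solution at 37°C, with extracellular Ca2+ chelated by 2 mM EGTA added to the bath. Fractions collected every 10 min into ethanoic acid (final 2 N), freeze-dried, and assayed for SP or CGRP immunoreactivity. Results in fmol/g/20 min, at least four experiments.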

[6] = tested on: Esophagus; assay: Induction of neurogenic inflammation in rat esophagus assessed as CGRP release per 20 mins at 50 uM in calcium free medium; type: functional; method in brief: as §3
[7] = tested on: Esophagus; assay: Induction of neurogenic inflammation in rat esophagus assessed as substance P release per 20 mins at 50 uM in calcium free medium; type: functional; method in brief: as §3
[8] = tested on: Esophagus; assay: Induction of neurogenic inflammation in rat esophagus assessed as substance P release per 20 mins at 50 uM; type: functional; method in brief: as §2
[9] = tested on: Spinal cord; assay: Induction of neurogenic inflammation in rat dorsal spinal cord assessed as CGRP peptide release per 20 mins at 10 uM; type: functional; method in brief: as §2
[10] = tested on: Spinal cord; assay: Induction of neurogenic inflammation in capsaicin desensitized rat dorsal spinal cord assessed as substance P release per 20 mins at 10 uM; type: functional; method in brief: as §1
[11] = tested on: Spinal cord; assay: Induction of neurogenic inflammation in rat dorsal spinal cord assessed as CGRP release per 20 mins at 10 uM in calcium free medium; type: functional; method in brief: as §3
[12] = tested on: Esophagus; assay: Induction of neurogenic inflammation in capsaicin desensitized rat esophagus assessed as substance P release per 20 mins at 50 uM; type: functional; method in brief: as §1
[13] = tested on: Rattus norvegicus; assay: Increase in plasma extravasation in intraplantar dosed rat hind paw; type: functional, organism-based
Method in brief: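 Male Sprague–Dawley rats (250 g) given Evans Blue (30 mg/kg) into the tail vein 1 min before intraplantar HNE (60–150 nmol in 30 μl) or vehicle. Killed by exsanguination at 30 min; paw skin dye extracted in formamide 48 h at room temperature in the dark and read at 620 nm, expressed as ng/g wet tissue. SR140333 (1.6 μmol/kg i.v.) given 15 min before. n ≥ 4.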

[14] = biological target: Transient receptor potential cation channel subfamily A member 1 (Rattus norvegicus) (UniProt Q6RI86); assay: Agonist activity at rat TRPA1 channel expressed in HEK293 cells assessed as increase in intracellular calcium; type: functional, cell-based
Method in brief: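 Stable Flp-In HEK293 line expressing C-terminally HA11-tagged rat TRPA1 under a tetracycline-inducible promoter, induced with 0.1 μg/ml tetracycline 16 h before testing. Uninduced and vector-control cells also tested. Fura2/AM [Ca2+]i read in a fluorescence plate reader, 30,000 cells per well, n = 4 wells per concentration. Concentration–response used to derive EC50.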

[15] = tested on: Mus musculus; assay: Induction of paw licking in intraplantarly dosed TRPA1-deficient Swiss mouse at 120 nmol/paw; type: functional, organism-based
Method in brief: (§4)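 Male TRPA1-deficient mice and wild-type littermates (about 30 g) injected intraplantar with HNE 120 nmol in 20 μl 0.9% saline. Total licking/lifting time recorded for 5 min, scored blind to genotype. n = 6 per group; single-factor ANOVA.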

[16] = tested on: Mus musculus; assay: Induction of paw licking in intraplantarly dosed Swiss mouse at 120 nmol/paw; type: functional, organism-based
Method in brief: (§5)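 Male Swiss mice injected intraplantar with HNE 120 nmol in 20 μl 0.9% saline. Time spent licking and lifting the injected paw recorded for 5 min immediately after injection; vehicle controls.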

[17] = species on record: Mus musculus; assay: Induction of paw lifting in Swiss mouse; type: functional, organism-based
Method in brief: (§6)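 Male Swiss mice injected intraplantar with HNE at 15–240 nmol in 20 μl saline, then placed in a chamber. Total time licking and lifting the injected paw recorded for 5 min.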

[18] = tested on: Spinal cord; assay: Induction of neurogenic inflammation in rat dorsal spinal cord assessed as substance P release for 20 mins; type: functional, tissue-based
Method in brief: (§7)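 Rat lumbar dorsal spinal cord or esophagus slices (≈0.4 mm), stabilized 60 min in Krebs' solution at 37°C. Agonist superfused 20 min (HNE 50 or 100 μM). Fractions collected every 10 min into ethanoic acid (final 2 N), freeze-dried, and assayed for SP- or CGRP-like immunoreactivity (fmol/g/20 min). Controls: capsaicin desensitization (10 μM, 20 min) or 2 mM EGTA. n ≥ 4 slices; mean ± SEM.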

[19] = biological target: Transient receptor potential cation channel subfamily A member 1 (Rattus norvegicus) (UniProt Q6RI86); assay: Activation of TRPA1 channel in rat dorsal root ganglion neurons assessed as increase in intracellular calcium level at 50 uM; type: tissue-based
Method in brief: (§8)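 Cultured rat dorsal root ganglion neurons loaded with Fura2/AM. HNE bath-applied across 30–500 μM. Ratiometric calcium imaging of the rise in [Ca2+]i, with capsaicin response recorded. Dose–response curve built from n ≥ 22 cells; mean ± SEM.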

[20] = tested on: Mus musculus; assay: Induction of paw lifting in TRPA1-deficient intraplantarly dosed Swiss mouse at 120 nmol/paw; type: functional, organism-based; method in brief: as §4
[21] = biological target: Transient receptor potential cation channel subfamily A member 1 (Rattus norvegicus) (UniProt Q6RI86); assay: Reversal of activation of TRPA1 channel in rat dorsal root ganglion neurons at 100 uM by calcium imaging in presence of capsazepine; type: tissue-based
Method in brief: (§9)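 Cultured rat DRG neurons, Fura2/AM ratiometric calcium imaging. HNE 100 μM-evoked [Ca2+]i rise measured with ruthenium red (1 μM), (+) camphor (1 mM), gentamycin (100 μM) or capsazepine (10 μM), each versus vehicle. n ≥ 22 cells; mean ± SEM; Bonferroni test.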

[22] = biological target: Transient receptor potential cation channel subfamily A member 1 (Rattus norvegicus) (UniProt Q6RI86); assay: Reversal of activation of TRPA1 channel in rat dorsal root ganglion neurons at 100 uM by calcium imaging in presence of camphor; type: tissue-based; method in brief: as §9
[23] = biological target: Transient receptor potential cation channel subfamily A member 1 (Rattus norvegicus) (UniProt Q6RI86); assay: Reversal of activation of TRPA1 channel in rat dorsal root ganglion neurons at 100 uM by calcium imaging in presence of gentamycin; type: tissue-based; method in brief: as §9
[24] = biological target: Transient receptor potential cation channel subfamily A member 1 (Rattus norvegicus) (UniProt Q6RI86); assay: Activation of TRPA1 channel in rat dorsal root ganglion neurons assessed as increase in intracellular calcium level at 300 uM; type: tissue-based; method in brief: as §8
[25] = biological target: T1, Transient receptor potential cation channel subfamily A member 1 (Rattus norvegicus, UniProt Q6RI86); assay: Activation of TRPA1 channel in rat dorsal root ganglion neurons assessed as increase in intracellular calcium level; type: tissue-based
Method in brief: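 Rat DRG neurons in culture, loaded with Fura2/AM and read by ratiometric calcium imaging. Agonist applied in the bath at 30–500 μM, with a concentration-response used to derive the EC50. n ≥ 22 cells.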

[26] = biological target: T1, Transient receptor potential cation channel subfamily A member 1; assay: Agonist activity at rat TRPA1 channel expressed in tetracycline induced HEK293 cells assessed as increase in intracellular calcium; type: functional, cell-based
Method in brief: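 Stable HEK293 FLPTREX line carrying HA-tagged rat TRPA1 under a tetracycline-inducible promoter. Expression induced with 0.1 μg/ml tetracycline 16 h before the assay. Fura2/AM [Ca2+]i read on a multiwell fluorescence plate reader, 30,000 cells per well, 10–100 μM, n = 4 wells per concentration, EC50 derived.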

[27] = tested on: Esophagus; assay: Induction of neurogenic inflammation in rat esophagus assessed as CGRP peptide release for 20 mins; type: functional, tissue-based; method in brief: as §7
[28] = species on record: Mus musculus; assay: Induction of paw licking in Swiss mouse; type: functional, organism-based; method in brief: as §6
[29] = biological target: Transient receptor potential cation channel subfamily A member 1 (Homo sapiens) (UniProt O75762); assay: Reversal of activation of human TRPA1 channel expressed in xenopus oocytes by two electrode voltage-clamp technique in presence of ruthenium red; type: cell-based; settings: Oocyte
Method in brief: (§10)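 Two-electrode voltage clamp at +70 mV holding potential on Xenopus oocytes expressing human TRPA1, with voltage ramps for current–voltage relationships. Agonist challenge followed by ruthenium red (10 μM) block; 2-aminoethyl diphenylborinate (200 μM) used as reference agonist.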

[30] = biological target: Transient receptor potential cation channel subfamily A member 1 (Rattus norvegicus) (UniProt Q6RI86); assay: Reversal of activation of TRPA1 channel in rat dorsal root ganglion neurons at 100 uM by calcium imaging in presence of ruthenium red; type: tissue-based; method in brief: as §9
[31] = species on record: Rattus norvegicus; assay: Reversal of induction of allodynia in rat in presence of camphor
[32] = species on record: Mus musculus; assay: Reversal of induction of paw lifting in Swiss mouse at 15 to 240 nmol/paw in presence gentamycin; type: functional, organism-based
Method in brief: (§11)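 Mouse nocifensive test: intraplantar capsaicin (0.1 nmol/20 μl, in 4% DMSO) or HNE (120 nmol/20 μl, in saline), with camphor, gentamycin or capsazepine co-injected intraplantar. Licking/lifting time recorded for 5 min; vehicle controls. Mean ± SEM; ANOVA with Bonferroni.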

[33] = tested on: Spinal cord; assay: Induction of neurogenic inflammation in rat dorsal spinal cord assessed as CGRP peptide release for 20 mins; type: functional, tissue-based; method in brief: as §7
[34] = biological target: Transient receptor potential cation channel subfamily A member 1 (Homo sapiens) (UniProt O75762); assay: Agonist activity at human TRPA1 channel expressed in xenopus oocytes assessed as membrane currents by two electrode voltage-clamp technique; type: functional, cell-based; settings: Oocyte; method in brief: as §10
[35] = species on record: Rattus norvegicus; assay: Induction of allodynia in rat
[36] = species on record: Rattus norvegicus; assay: Reversal of induction of allodynia in rat in presence of capsazepine
[37] = species on record: Rattus norvegicus; assay: Reversal of induction of allodynia in rat in presence of gentamycin
[38] = tested on: Mus musculus; assay: Induction of paw lifting in intraplantarly dosed Swiss mouse at 120 nmol/paw; type: functional, organism-based; method in brief: as §5
[39] = tested on: Esophagus; assay: Induction of neurogenic inflammation in rat esophagus assessed as substance P release for 20 mins; type: functional, tissue-based; method in brief: as §7
[40] = species on record: Mus musculus; assay: Inhibition of capsaicin-induction of paw lifting in Swiss mouse; type: functional, organism-based; method in brief: as §11
[41] = species on record: Rattus norvegicus; assay: Reduction of capsaocin-induction of allodynia in rat
[42] = species on record: Mus musculus; assay: Attenuation of capsaicin-induction of paw lifting in Swiss mouse; type: functional, organism-based; method in brief: as §11
[43] = biological target: Transient receptor potential cation channel subfamily A member 1 (Rattus norvegicus) (UniProt Q6RI86); assay: Activity at TRPA1 channel in rat dorsal root ganglion neurons assessed as attenuation of capsaicin-induced intracellular calcium; type: tissue-based
Method in brief: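 Cultured rat DRG neurons, Fura2/AM calcium imaging. Capsaicin (0.1 μM)-evoked [Ca2+]i responses measured in the presence of TRPA1 antagonists.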

Transient receptor potential cation channel subfamily A member 1 (Rattus norvegicus), sequence (Q6RI86 whole entry): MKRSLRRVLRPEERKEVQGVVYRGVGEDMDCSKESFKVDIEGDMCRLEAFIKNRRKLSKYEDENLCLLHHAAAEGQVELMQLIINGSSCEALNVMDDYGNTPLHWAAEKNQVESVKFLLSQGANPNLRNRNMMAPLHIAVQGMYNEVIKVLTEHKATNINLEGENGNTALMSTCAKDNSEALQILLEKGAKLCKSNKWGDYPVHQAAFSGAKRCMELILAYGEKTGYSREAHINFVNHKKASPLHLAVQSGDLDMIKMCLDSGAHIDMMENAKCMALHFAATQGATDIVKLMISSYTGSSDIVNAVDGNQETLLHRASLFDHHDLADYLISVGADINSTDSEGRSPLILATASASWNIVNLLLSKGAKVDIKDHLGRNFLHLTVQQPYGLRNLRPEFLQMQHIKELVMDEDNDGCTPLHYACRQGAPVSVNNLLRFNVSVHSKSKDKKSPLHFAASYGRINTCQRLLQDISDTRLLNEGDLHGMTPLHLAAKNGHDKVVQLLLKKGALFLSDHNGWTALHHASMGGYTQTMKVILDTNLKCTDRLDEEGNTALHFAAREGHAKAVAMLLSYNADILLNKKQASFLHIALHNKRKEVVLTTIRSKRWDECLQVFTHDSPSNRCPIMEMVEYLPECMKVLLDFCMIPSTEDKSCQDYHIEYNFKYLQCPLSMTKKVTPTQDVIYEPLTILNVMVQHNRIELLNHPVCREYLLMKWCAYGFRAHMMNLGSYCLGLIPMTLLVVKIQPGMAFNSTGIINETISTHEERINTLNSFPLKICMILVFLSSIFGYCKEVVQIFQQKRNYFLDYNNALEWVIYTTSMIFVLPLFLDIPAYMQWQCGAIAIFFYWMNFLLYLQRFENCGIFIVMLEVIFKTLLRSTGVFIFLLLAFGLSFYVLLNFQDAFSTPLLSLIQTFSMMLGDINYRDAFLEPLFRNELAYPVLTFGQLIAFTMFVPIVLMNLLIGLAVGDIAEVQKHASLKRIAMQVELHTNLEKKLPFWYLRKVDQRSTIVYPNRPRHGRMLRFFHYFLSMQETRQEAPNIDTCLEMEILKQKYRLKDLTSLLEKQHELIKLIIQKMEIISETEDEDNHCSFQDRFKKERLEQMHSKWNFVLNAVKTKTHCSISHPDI
Transient receptor potential cation channel subfamily A member 1 (Homo sapiens), sequence (O75762 whole entry): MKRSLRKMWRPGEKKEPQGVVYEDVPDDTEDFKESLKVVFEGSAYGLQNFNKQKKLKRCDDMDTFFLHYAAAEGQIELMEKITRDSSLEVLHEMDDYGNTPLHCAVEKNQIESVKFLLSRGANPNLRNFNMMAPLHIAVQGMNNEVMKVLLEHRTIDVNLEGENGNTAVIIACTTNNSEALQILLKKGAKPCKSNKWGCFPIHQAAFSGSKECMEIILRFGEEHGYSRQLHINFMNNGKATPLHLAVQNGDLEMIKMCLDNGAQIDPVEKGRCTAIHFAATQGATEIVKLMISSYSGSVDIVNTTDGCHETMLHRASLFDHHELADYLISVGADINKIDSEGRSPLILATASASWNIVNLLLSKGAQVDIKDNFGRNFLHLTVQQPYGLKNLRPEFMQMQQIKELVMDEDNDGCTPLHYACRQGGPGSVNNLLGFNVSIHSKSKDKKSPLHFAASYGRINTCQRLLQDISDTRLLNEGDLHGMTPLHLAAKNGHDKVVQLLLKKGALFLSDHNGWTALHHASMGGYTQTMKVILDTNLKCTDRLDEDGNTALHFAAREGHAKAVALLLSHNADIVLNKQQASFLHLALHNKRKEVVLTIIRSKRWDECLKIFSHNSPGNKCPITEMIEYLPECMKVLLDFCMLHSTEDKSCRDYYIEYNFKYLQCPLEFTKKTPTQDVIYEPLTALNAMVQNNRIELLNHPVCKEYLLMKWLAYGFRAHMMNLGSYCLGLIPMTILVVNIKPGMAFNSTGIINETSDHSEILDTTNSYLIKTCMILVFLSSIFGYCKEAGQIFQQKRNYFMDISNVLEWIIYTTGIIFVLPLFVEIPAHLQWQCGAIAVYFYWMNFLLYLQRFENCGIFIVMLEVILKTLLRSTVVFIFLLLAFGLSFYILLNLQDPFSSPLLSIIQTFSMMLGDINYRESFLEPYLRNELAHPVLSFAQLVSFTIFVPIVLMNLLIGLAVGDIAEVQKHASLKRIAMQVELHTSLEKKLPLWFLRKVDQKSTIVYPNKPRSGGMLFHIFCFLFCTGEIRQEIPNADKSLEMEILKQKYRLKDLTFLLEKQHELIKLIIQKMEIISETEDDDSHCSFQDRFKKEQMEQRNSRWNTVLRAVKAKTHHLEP
T1 sequence (Q6RI86 whole entry): as the sequence (Q6RI86 whole entry) above

O=C/C=C/c1ccccc1 [CINNAMALDEHYDE]
Activity [1]: 17.8 fmol/g
Activity [2]: 63.8 fmol/g
Activity [3]: 93.2 fmol/g
Activity [4]: 160.5 fmol/g
Activity [5]: 34.5 fmol/g
Activity [6]: 19.2 fmol/g
Activity [7]: 6.3 fmol/g
Activity [8]: 31.5 fmol/g
Activity [9]: 720.4 fmol/g
Activity [10]: 23.7 fmol/g
Activity [11]: 118.5 fmol/g
Activity [12]: 5.8 fmol/g

CCCCCC(O)/C=C/C=O (stereo not drawn) [4-HYDROXYNON-2-ENAL]
Activity [13]: Dose-dependent effect
Activity [14]: inactive
Activity [15]: inactive
Activity [16]: Active
Activity [17]: Dose-dependent effect
Activity [18]: Active
Activity [19]: Active
Activity [20]: inactive
Activity [21]: Active
Activity [22]: inactive
Activity [23]: inactive
Activity [24]: Active
EC50 [25]: 77 µM
EC50 [26]: 27 µM
Activity [27]: Active
Activity [28]: Dose-dependent effect
Activity [29]: Active
Activity [30]: inactive
Activity [31]: inactive
Activity [32]: inactive
Activity [33]: Active
Activity [34]: Active
Activity [35]: Dose-dependent effect
Activity [36]: Active
Activity [37]: inactive
Activity [38]: Active
Activity [39]: Active

CC12CCC(CC1=O)C2(C)C (stereo not drawn)
Activity [40]: Active

Oc1cc2c(cc1O)CN(C(=S)NCCc1ccc(Cl)cc1)CCC2
Activity [41]: Active
Activity [42]: Active
Activity [43]: Active
